# Laboratory results reported in ChEMBL document CHEMBL1123667, “Molecular modification of anticholinergics as probes for muscarinic receptors. 1. Amino esters of alpha-substituted phenylacetic acid and related analogues” (J Med Chem, 1987).
# Tests used:
# [1] = species: Cavia porcellus; experiment: Potency (isolated guinea pig ileum) relative to adiphenine was determined.; type: functional
# [2] = species: Cavia porcellus; experiment: Antispasmodic activity against isolated guinea pig ileum with metacholine as a spasmogen according to the method of Magnus.; type: functional; details: read-out: ID50 (the source's name)
# Outline: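 Guinea pig ileum segment in a 25-mL organ bath of Tyrode solution at 37 °C, gassed with 5% CO2–95% O2, equilibrated about 30 min. Repeated standard methacholine chloride challenges (4 × 10^-6 M) confirm a consistent response. Percent inhibition of contraction is measured and ID50 is taken by linear regression.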
# [3] = target: Muscarinic acetylcholine receptor; experiment: Affinity for the Muscarinic acetylcholine receptor; type: protein assay, Rattus norvegicus
# [4] = species: Rattus norvegicus; experiment: Potency (isolated rat ileum) relative to adiphenine was determined.; type: functional
# [5] = target: Muscarinic acetylcholine receptor; experiment: pA2 value represents the affinity for the Muscarinic acetylcholine receptor and was calculated according to the Ariens and Van Rossum; type: protein assay
# Outline: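 Terminal ileum from male Sprague-Dawley rats (250–300 g) killed by cervical dislocation, in a 10-mL bath of Tyrode solution at 35 °C gassed with 95% O2/5% CO2, equilibrated ≥30 min. Cumulative ACh 0.05–1.0 μg/mL at 3-min intervals gives the control curve. After washout and 30 min, compound is added; 10 min later ACh 1–300 μg/mL is given cumulatively. Contraction is read in mm. pA2 = pAx + log(x − 1), with x the ACh EC50 ratio, by linear regression over two or more experiments at four or more dose levels.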
SMILES,Relative potency [1],"IC50 ([2]; Cavia porcellus, Ileum) [µM]",pA2 [3],Relative potency [4],IC50 [2] [µM],pA2 [5]
"CCN(CC)CCOC(=O)C(CCCCO)c1ccccc1.Cl (single isomer, unassigned; (+))",0.74,1,,,,
CCCCC(C(=O)OCCN(CC)CC)(c1ccccc1)c1ccccc1.Cl,0.28,2.6,,,,
CCN(CC)CCOC(=O)C(CC)(c1ccccc1)c1ccccc1.Cl,2.24,0.33,6.63,0.15,,
C=C(C(=O)OCCN(CC)CC)c1ccccc1.Cl,,,5.86,0.03,,
"CCN(CC)CCOC(=O)C(CO)c1ccccc1.Cl (single isomer, unassigned; (+))",3.52,,,,0.21,
CCN(CC)CCOC(=O)C(CO)c1ccccc1.Cl (racemic),10.57,,,0.48,0.07,7.13
CCN(CC)CCOC(=O)C(CC(C)C)(c1ccccc1)c1ccccc1.Cl,0.62,1.2,,,,
"CCN(CC)CCOC(=O)C(COS(=O)(=O)c1ccc(C)cc1)c1ccccc1.Cl (single isomer, unassigned; (-))",,,6.42,0.09,,
"CCN(CC)CCOC(=O)C(COS(=O)(=O)c1ccc(C)cc1)c1ccccc1.Cl (single isomer, unassigned; (+))",,,6.67,0.17,,
CCN(CC)CCOC(=O)C(c1ccccc1)c1ccccc1.Cl [ADIPHENINE HYDROCHLORIDE],1,0.74,7.45,1,,
CCCC(C(=O)OCCN(CC)CC)(c1ccccc1)c1ccccc1.Cl [PROADIFEN HYDROCHLORIDE],0.62,1.2,,,,
"CCN(CC)CCOC(=O)C(CO)c1ccccc1.Cl (single isomer, unassigned; (-))",23.87,,7.4,0.91,0.031,
CCN(CC)CCOC(=O)C(CCCCO)c1ccccc1.Cl (racemic),0.67,,,,1.1,
CCN(CC)CCOC(=O)C(C)(c1ccccc1)c1ccccc1.Cl,14,0.053,8.4,9,,
CCN(CC)CCO[C@@H]1CCCC[C@@H]1c1ccccc1.Cl (relative stereo),,,7.13,0.47,,
CCN(CC)CCOC(=O)C(c1ccccc1)(c1ccccc1)C(C)C.Cl,0.57,1.3,,,,
CCN(CC)CCO[C@H]1CCCC[C@@H]1c1ccccc1.Cl (relative stereo),,,6.38,0.09,,
